Experimental data taken from ChEMBL document CHEMBL3877303 (J Med Chem, 2017).
Each block holds one molecule with its values, some of them ahead of it. Active and inactive are the calls of the source. The calls are words filed in the database; no cut-off is given here.

Columns and labels:
[1] = Antiproliferative activity against human KU812 cells measured after 72 hrs by CellTiter-Glo or CCK8 assay; format: functional; conditions: KU812, 72 h
[2] = Mean residence time (0 to t) in Sprague-Dawley rat at 1 mg/kg, iv; format: ADME, organism-based; conditions: in vivo
Summary of the method: (§1)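 Male Sprague-Dawley rats, 6-8 weeks old, fasted overnight, dosed iv or po. Jugular vein blood (~0.2 mL, heparin) sampled at 1 min to 8 h (iv) or 5 min to 24 h (po). Plasma separated by centrifugation at 2-8 °C and stored at -80 °C before analysis.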

[3] = test system: Mus musculus; test: Toxicity in nu/nu mouse xenografted with human K562 cells assessed as change in body weight at 25 to 100 mg/kg/day administered via oral gavage measured after 28 days; format: organism-based; conditions: in vivo, 672 h
Summary of the method: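 Female nu/nu mice given 10 million K562 cells in PBS/Matrigel (1:1) subcutaneously into the right flank. Once tumors reached 200 to 400 mm³, mice were randomized into groups of 4 or 5 and dosed daily by oral gavage in 0.5% methylcellulose/0.4% Tween80 in water, or vehicle, for 28 days. Body weight measured and expressed relative to initial; mean ± SEM.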

[4] = molecular target: Tyrosine-protein kinase ABL1 (Homo sapiens, UniProt P00519); test: Inhibition of C-terminal His-tagged human ABL1 expressed in baculovirus infected SF9 cells using Tyr 02 peptide as substrate measured after 1 hr by FRET based Z'Lyte assay
[5] = molecular target: Epithelial discoidin domain-containing receptor 1 (Homo sapiens, UniProt Q08345); test: Inhibition of human GST-tagged DDR1 cytoplasmic domain expressed in baculovirus expression system measured after 1 hr by FRET based Z'Lyte assay
Summary of the method: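 Z'-LYTE FRET biochemical kinase assay run by Invitrogen on selected kinases identified from binding profiling; IC50 from dose-response.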

[6] = test system: Mast/stem cell growth factor receptor Kit (Homo sapiens), P10721 [V654A]; test: Inhibition of Tel-fused c-KIT V654A mutant (unknown origin) expressed in BAF3 cells assessed as growth inhibition measured after 72 hrs by CellTiter-Glo or CCK8 assay; format: cell-based
Summary of the method: (§2)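 BaF3 lines were made by retroviral transduction with kinase-fusion MSCV vectors packaged in HEK293T cells. Cells were selected with puromycin for 48 h, then selected again without IL-3 so growth depends on the introduced kinase. […] They were seeded at 1 to 2.5×10^4 cells/mL with compound dilutions and incubated 72 h. Viability was read by CellTiter-Glo luminescence or CCK-8 absorbance (450/655 nm), normalized to DMSO control; GI50 was curve-fitted from triplicate tests.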

[7] = test system: MEG-01; test: Induction of apoptosis in human MEG01 cells assessed as cleavage of PARP at 0.1 to 3 uM by Western blot analysis; format: functional, cell-based
Summary of the method: (§3)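 Cells were treated with DMSO or serially diluted compound for the indicated periods. They were washed in ice-cold PBS and lysed in RIPA buffer with protease/phosphatase inhibitors, and protein was quantified by BCA. Lysates were resolved by SDS-PAGE, transferred to PVDF and blocked in 5% milk/TBST. Blots were probed for PARP and caspase-3, with β-actin as loading control, and detected by ECL.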

[8] = Anticancer activity against human GISTT1 cells xenografted in nu/nu mouse assessed as tumor weight at 50 mg/kg, po administered daily via oral gavage measured 21 days post compound treatment (reference value: 2.86 g)
[9] = Cell cycle arrest in human GISTT1 cells assessed as accumulation at G0/G1 phase at 0.3 uM after 24 hrs by propidium iodide/RNase staining based flow cytometry; format: functional
Summary of the method: (§4)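 Cells were exposed to serially diluted compound, then fixed in cold 70% ethanol overnight at -20 °C. They were stained with PI/RNase buffer for DNA-content cell-cycle analysis.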

[10] = molecular target: T1, Mast/stem cell growth factor receptor Kit (Homo sapiens, UniProt P10721); test: Inhibition of c-KIT mediated signaling pathways assessed as reduction in S6K phosphorylation at T389 in human GIST882 cells at 0.03 to 10 uM measured after 2 hrs by immunoblotting; format: cell-based
Summary of the method: (§5)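 After an ice-cold PBS wash, cells were lysed in RIPA buffer (50 mM Tris pH 8.0) with protease and phosphatase inhibitors, and protein was quantified by BCA. Lysates were run on SDS-PAGE, transferred to PVDF and blocked in 5% milk/TBST. Phospho- and total proteins were probed by immunoblot with ECL detection; β-actin served as loading control.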

[11] = test system: Mast/stem cell growth factor receptor Kit (Homo sapiens), P10721 [V559D,T670I]; test: Inhibition of Tel-fused c-KIT T670I/V559D double mutant (unknown origin) expressed in BAF3 cells assessed as growth inhibition measured after 72 hrs by CellTiter-Glo or CCK8 assay; format: cell-based; summary of the method: as §2
[12] = test system: GIST882; test: Induction of apoptosis in human GIST882 cells assessed as increase in cleaved caspase-3 level at 0.1 to 3 uM by Western blot analysis; format: functional, cell-based; summary of the method: as §3
[13] = molecular target: T2, BCR/ABL p210 fusion protein (Homo sapiens, UniProt A1Z199); test: Inhibition of BCR/ABL p210 fusion protein autophosphorylation at Y245 in human KU812 cells at 0.01 to 3 uM measured after 2 hrs by immunoblotting; format: cell-based; summary of the method: as §5
[14] = Anticancer activity against human K562 cells xenografted in nu/nu mouse assessed as tumor weight at 50 mg/kg administered via oral gavage measured after 28 days (reference value: 6.75 g); format: functional
Summary of the method: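 Female nu/nu mice received ten million K562 cells subcutaneously in the right flank, in PBS mixed 1:1 with Matrigel. Daily oral gavage began at 200-400 mm³ tumor size, with 4 or 5 mice per group. Dosing was 25, 50 or 100 mg/kg/d or vehicle (0.5% methylcellulose/0.4% Tween80) for 28 days. Body weight and tumor size were normalized to initial values, and final tumor weight was recorded. Data are mean ± SEM.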

[15] = molecular target: T2, BCR/ABL p210 fusion protein; test: Inhibition of BCR/ABL p210 fusion protein mediated signaling pathways assessed as reduction in CrkL phosphorylation at Y207 in human MEG01 cells at 0.01 to 3 uM measured after 2 hrs by immunoblotting; format: cell-based; conditions: MEG-01; summary of the method: as §5
[16] = test system: BaF3; test: Inhibition of BCR/ABL p210 fusion protein F317I mutant (unknown origin) expressed in BAF3 cells assessed as growth inhibition measured after 72 hrs by CellTiter-Glo or CCK8 assay; format: cell-based; conditions: Homo sapiens; summary of the method: as §2
[17] = Tmax in Sprague-Dawley rat at 1 mg/kg, iv; format: ADME, organism-based; conditions: in vivo; summary of the method: as §1
[18] = Cell cycle arrest in human GISTT1 cells assessed as accumulation at G0/G1 phase at 1 uM after 24 hrs by propidium iodide/RNase staining based flow cytometry; format: functional; summary of the method: as §4
[19] = molecular target: T1, Mast/stem cell growth factor receptor Kit; conditions: GISTT1, 1 uM
[20] = molecular target: T1, Mast/stem cell growth factor receptor Kit; conditions: 1 uM
[21] = molecular target: T1, Mast/stem cell growth factor receptor Kit; conditions: 1 uM; remark: listed apart in the source
[22] = Cell cycle arrest in human MEG01 cells assessed as accumulation at G0/G1 phase at 1 uM after 24 hrs by propidium iodide/RNase staining based flow cytometry; format: functional; conditions: MEG-01; summary of the method: as §4

T1 sequence (P10721 whole entry): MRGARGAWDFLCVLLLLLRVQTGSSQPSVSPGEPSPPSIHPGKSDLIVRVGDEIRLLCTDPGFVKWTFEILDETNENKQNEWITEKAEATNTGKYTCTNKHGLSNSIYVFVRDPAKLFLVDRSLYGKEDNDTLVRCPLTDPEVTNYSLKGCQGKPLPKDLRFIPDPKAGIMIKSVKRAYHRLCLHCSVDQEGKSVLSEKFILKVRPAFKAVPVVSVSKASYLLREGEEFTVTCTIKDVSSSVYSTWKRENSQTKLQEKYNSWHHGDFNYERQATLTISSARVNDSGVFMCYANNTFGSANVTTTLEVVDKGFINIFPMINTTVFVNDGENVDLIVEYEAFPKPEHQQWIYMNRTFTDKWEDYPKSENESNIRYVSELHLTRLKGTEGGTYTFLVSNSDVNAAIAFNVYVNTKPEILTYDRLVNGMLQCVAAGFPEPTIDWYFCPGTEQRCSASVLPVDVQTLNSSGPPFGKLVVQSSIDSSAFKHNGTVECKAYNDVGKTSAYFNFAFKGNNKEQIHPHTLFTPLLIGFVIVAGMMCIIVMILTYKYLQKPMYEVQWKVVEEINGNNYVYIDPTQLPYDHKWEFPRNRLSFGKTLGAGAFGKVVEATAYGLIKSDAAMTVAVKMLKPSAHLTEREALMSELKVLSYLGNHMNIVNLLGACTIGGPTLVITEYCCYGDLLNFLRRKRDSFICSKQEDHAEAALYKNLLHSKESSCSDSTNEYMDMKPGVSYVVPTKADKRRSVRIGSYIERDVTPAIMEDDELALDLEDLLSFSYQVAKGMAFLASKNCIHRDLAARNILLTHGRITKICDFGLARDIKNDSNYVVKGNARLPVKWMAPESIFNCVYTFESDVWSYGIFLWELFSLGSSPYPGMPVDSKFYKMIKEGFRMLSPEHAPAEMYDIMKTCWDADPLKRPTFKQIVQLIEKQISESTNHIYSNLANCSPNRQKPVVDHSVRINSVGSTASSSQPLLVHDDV
T2 sequence (A1Z199 1-97): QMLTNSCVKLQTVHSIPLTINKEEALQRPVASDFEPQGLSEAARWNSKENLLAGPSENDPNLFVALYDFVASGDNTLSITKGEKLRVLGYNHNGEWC
Chain of Tyrosine-protein kinase ABL1 (P00519 whole entry, the tested form may be a part): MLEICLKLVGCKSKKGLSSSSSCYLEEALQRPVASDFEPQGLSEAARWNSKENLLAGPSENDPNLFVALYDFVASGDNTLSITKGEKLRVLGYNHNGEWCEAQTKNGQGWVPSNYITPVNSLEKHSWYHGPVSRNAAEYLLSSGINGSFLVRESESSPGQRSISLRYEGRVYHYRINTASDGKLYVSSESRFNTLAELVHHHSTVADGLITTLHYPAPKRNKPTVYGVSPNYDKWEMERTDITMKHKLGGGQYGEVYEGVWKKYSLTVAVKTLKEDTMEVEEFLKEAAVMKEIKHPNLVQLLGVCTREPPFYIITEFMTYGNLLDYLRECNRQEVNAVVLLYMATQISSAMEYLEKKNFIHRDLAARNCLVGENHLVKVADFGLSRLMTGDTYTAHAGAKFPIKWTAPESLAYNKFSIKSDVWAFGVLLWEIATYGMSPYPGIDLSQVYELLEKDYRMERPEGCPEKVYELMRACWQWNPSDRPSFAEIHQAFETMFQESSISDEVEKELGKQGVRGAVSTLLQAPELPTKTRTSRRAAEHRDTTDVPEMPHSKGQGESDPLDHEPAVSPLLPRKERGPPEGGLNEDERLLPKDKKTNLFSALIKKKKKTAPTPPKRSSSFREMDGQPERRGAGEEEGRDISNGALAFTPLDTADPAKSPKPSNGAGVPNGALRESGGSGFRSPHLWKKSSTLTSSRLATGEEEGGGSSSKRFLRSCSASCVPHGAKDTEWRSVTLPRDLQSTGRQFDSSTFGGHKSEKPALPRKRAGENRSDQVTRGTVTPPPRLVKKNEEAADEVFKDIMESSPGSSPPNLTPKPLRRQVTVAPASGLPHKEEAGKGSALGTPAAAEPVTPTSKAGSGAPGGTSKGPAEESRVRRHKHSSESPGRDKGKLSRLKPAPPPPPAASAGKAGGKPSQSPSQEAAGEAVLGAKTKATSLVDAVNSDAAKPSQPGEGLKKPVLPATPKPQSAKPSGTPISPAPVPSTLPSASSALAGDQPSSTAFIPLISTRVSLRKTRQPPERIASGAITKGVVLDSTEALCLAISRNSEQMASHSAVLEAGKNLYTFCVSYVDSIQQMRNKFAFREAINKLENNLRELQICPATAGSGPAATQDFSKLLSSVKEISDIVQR
Chain of Mast/stem cell growth factor receptor Kit (Homo sapiens), P10721 [V654A] (P10721 whole entry V654A, the tested form may be a part): as the sequence (P10721 whole entry) above, with V654A counted along it
Chain of Epithelial discoidin domain-containing receptor 1 (Q08345 whole entry, the tested form may be a part): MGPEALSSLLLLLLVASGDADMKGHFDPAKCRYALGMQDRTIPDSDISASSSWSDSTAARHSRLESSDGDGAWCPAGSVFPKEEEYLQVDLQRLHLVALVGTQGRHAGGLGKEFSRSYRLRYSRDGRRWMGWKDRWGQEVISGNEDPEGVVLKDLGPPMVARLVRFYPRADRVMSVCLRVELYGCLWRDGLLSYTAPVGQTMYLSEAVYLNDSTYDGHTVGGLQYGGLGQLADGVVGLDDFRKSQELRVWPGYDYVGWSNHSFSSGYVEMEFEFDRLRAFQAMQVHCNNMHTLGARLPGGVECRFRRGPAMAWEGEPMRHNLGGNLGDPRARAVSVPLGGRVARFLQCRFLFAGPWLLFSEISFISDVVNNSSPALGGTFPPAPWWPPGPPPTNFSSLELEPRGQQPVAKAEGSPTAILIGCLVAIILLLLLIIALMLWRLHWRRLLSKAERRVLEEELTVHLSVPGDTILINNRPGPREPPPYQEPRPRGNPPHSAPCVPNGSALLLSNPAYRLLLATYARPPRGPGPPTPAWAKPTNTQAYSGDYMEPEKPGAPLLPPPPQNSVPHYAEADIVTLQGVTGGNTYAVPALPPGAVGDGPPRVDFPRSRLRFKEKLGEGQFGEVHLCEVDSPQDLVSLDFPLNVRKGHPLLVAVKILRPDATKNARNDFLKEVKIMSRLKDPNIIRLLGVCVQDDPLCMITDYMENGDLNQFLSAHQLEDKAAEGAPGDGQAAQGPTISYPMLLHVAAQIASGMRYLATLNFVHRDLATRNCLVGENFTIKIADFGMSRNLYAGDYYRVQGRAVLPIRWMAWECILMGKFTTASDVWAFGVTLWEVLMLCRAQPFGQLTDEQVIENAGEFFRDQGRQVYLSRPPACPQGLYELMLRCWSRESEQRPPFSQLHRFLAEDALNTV
Chain of Mast/stem cell growth factor receptor Kit (Homo sapiens), P10721 [V559D,T670I] (P10721 whole entry V559D/T670I, the tested form may be a part): as the sequence (P10721 whole entry) above, with V559D, T670I counted along it

- MRT last [2]: 1.93 h
- IC50 [4]: 46 nM
- IC50 [5]: 116 nM
- GI50 [6]: 1840 nM
- inhibition [10]: Active
- GI50 [11]: 1010 nM
- inhibition [13]: Active
- inhibition [15]: Active
- GI50 [16]: 490 nM
- Tmax [17]: 1.02 min
Compound: Cc1ccc(C(=O)N2CCC(Oc3cc(NC(=O)c4ccc(CN5CCN(C)CC5)c(C(F)(F)F)c4)ccc3C)CC2)cn1
- GI50 [1]: 56 nM
- Activity [3]: Non-Toxic
- Activity [7]: Active
- Activity [8]: 2.19 g
- Activity [9]: Active
- Activity [12]: Active
- Activity [14]: 6.51 g

- inhibition [19]: Active
- inhibition [20]: Active
- inhibition [21]: Active
Compound: Cc1ccc(NC(=O)c2ccc(CN3CCN(C)CC3)cc2)cc1Nc1nccc(-c2cccnc2)n1 [IMATINIB]
- Activity [18]: Active
- Activity [22]: Active
